Results taken from ChEMBL document CHEMBL5303300, “EUbOPEN Chemogenomics Library - Multiplex” (2023).
Several values for one entry are separate records, joined by “and”; a condition that tells them apart may be missing. Equal values may be shown once.

Test system: Fibroblast
Test: Multiplex assay against human fibroblast
Type: toxicity, cell-based
Settings: number of replicates 2
Outline: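 At seeding, live cells were stained with Hoechst33342, BioTracker Green Microtubule Cytoskeleton Dye, MitoTracker Red and Annexin V Alexa Fluor 680. After compound addition they were imaged on a CQ1 microscope at 37°C and 5% CO2, and CellPathfinder machine-learning gating sorted them into Hoechst high-intensity objects or normal cells, with normal cells further split into healthy, pyknosed or fragmented nuclei and pyknosed cells into mitotic or apoptotic. Tubulin, mitochondrial-mass and membrane-permeability phenotypes are given as per cents of cells with healthy nuclei.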

[1] = 12 h, 1 µM, compound concentration 1 uM
[2] = 12 h, 10 µM, compound concentration 10 uM
[3] = 24 h, 1 µM, compound concentration 1 uM
[4] = 24 h, 10 µM, compound concentration 10 uM
[5] = 48 h, 1 µM, compound concentration 1 uM
[6] = 48 h, 10 µM, compound concentration 10 uM

COc1ccc(F)c(F)c1C(=O)c1cnc(NC2CCN(S(C)(=O)=O)CC2)nc1N [RG-547]
Population Apoptotic (%) [1]: 48% and 56%
Population Fragmented Nuclei (%) [1]: 5% and 8%
Population Healthy Nuclei (%) [1]: 78% and 70%
Population Hoechst High Intensity Objects (%) [1]: 0%
Population Membrane Permeable-Phenotype (%) [1]: 2% and 5%
Population Mitochondria Different-Phenotype (%) [1]: 0%
Population Mitotic Cells (%) [1]: 51% and 43%
Population Normal (%) [1]: 100%
Population Pyknosed Nuclei (%) [1]: 15% and 20%
Population Tubulin-Different-Phenotype (%) [1]: 2% and 9%
Total Cell Count [1]: 173 and 188
Population Apoptotic (%) [2]: 50% and 56%
Population Fragmented Nuclei (%) [2]: 13% and 12%
Population Healthy Nuclei (%) [2]: 73% and 72%
Population Hoechst High Intensity Objects (%) [2]: 0%
Population Membrane Permeable-Phenotype (%) [2]: 7% and 5%
Population Mitochondria Different-Phenotype (%) [2]: 3% and 2%
Population Mitotic Cells (%) [2]: 50% and 43%
Population Normal (%) [2]: 99% and 100%
Population Pyknosed Nuclei (%) [2]: 13% and 15%
Population Tubulin-Different-Phenotype (%) [2]: 30% and 17%
Total Cell Count [2]: 192 and 209
Population Apoptotic (%) [3]: 57% and 67%
Population Fragmented Nuclei (%) [3]: 9% and 10%
Population Healthy Nuclei (%) [3]: 77% and 69%
Population Hoechst High Intensity Objects (%) [3]: 0%
Population Membrane Permeable-Phenotype (%) [3]: 4% and 5%
Population Mitochondria Different-Phenotype (%) [3]: 1% and 0%
Population Mitotic Cells (%) [3]: 42% and 32%
Population Normal (%) [3]: 100%
Population Pyknosed Nuclei (%) [3]: 13% and 20%
Population Tubulin-Different-Phenotype (%) [3]: 7%
Total Cell Count [3]: 196 and 184
Population Apoptotic (%) [4]: 61% and 75%
Population Fragmented Nuclei (%) [4]: 9% and 11%
Population Healthy Nuclei (%) [4]: 72% and 74%
Population Hoechst High Intensity Objects (%) [4]: 0%
Population Membrane Permeable-Phenotype (%) [4]: 7% and 5%
Population Mitochondria Different-Phenotype (%) [4]: 6% and 4%
Population Mitotic Cells (%) [4]: 38% and 25%
Population Normal (%) [4]: 100%
Population Pyknosed Nuclei (%) [4]: 18% and 13%
Population Tubulin-Different-Phenotype (%) [4]: 35% and 26%
Total Cell Count [4]: 194 and 201
Population Apoptotic (%) [5]: 44% and 71%
Population Fragmented Nuclei (%) [5]: 20% and 11%
Population Healthy Nuclei (%) [5]: 44% and 70%
Population Hoechst High Intensity Objects (%) [5]: 3% and 0%
Population Mitochondria Different-Phenotype (%) [5]: 9% and 0%
Population Mitotic Cells (%) [5]: 55% and 28%
Population Normal (%) [5]: 96% and 100%
Population Pyknosed Nuclei (%) [5]: 36% and 17%
Population Apoptotic (%) [6]: 84% and 68%
Population Fragmented Nuclei (%) [6]: 8% and 11%
Population Healthy Nuclei (%) [6]: 62%
Population Hoechst High Intensity Objects (%) [6]: 0%
Population Membrane Permeable-Phenotype (%) [6]: 17% and 18%
Population Mitochondria Different-Phenotype (%) [6]: 2% and 6%
Population Mitotic Cells (%) [6]: 15% and 31%
Population Normal (%) [6]: 100%
Population Pyknosed Nuclei (%) [6]: 28% and 25%
Population Tubulin-Different-Phenotype (%) [6]: 43% and 38%
Total Cell Count [6]: 179 and 184

CNc1ncc2cc(-c3ccc(-c4cccc(C)n4)cc3Cl)c(=O)n(C[C@H]3OC[C@H](N)CO3)c2n1
Population Apoptotic (%) [1]: 43% and 42%
Population Fragmented Nuclei (%) [1]: 9% and 17%
Population Healthy Nuclei (%) [1]: 51% and 52%
Population Hoechst High Intensity Objects (%) [1]: 0%
Population Membrane Permeable-Phenotype (%) [1]: 10%
Population Mitochondria Different-Phenotype (%) [1]: 0%
Population Mitotic Cells (%) [1]: 56% and 57%
Population Normal (%) [1]: 100%
Population Pyknosed Nuclei (%) [1]: 39% and 30%
Population Tubulin-Different-Phenotype (%) [1]: 21% and 18%
Total Cell Count [1]: 176 and 246
Population Apoptotic (%) [2]: 44% and 35%
Population Fragmented Nuclei (%) [2]: 22% and 26%
Population Healthy Nuclei (%) [2]: 26% and 28%
Population Hoechst High Intensity Objects (%) [2]: 1% and 7%
Population Membrane Permeable-Phenotype (%) [2]: 23% and 16%
Population Mitochondria Different-Phenotype (%) [2]: 0%
Population Mitotic Cells (%) [2]: 55% and 64%
Population Normal (%) [2]: 98% and 92%
Population Pyknosed Nuclei (%) [2]: 50% and 45%
Population Tubulin-Different-Phenotype (%) [2]: 55% and 51%
Total Cell Count [2]: 227 and 323
Population Apoptotic (%) [3]: 41% and 67%
Population Fragmented Nuclei (%) [3]: 14% and 21%
Population Healthy Nuclei (%) [3]: 56%
Population Hoechst High Intensity Objects (%) [3]: 0%
Population Membrane Permeable-Phenotype (%) [3]: 25% and 13%
Population Mitochondria Different-Phenotype (%) [3]: 0%
Population Mitotic Cells (%) [3]: 58% and 32%
Population Normal (%) [3]: 100% and 99%
Population Pyknosed Nuclei (%) [3]: 28% and 21%
Population Tubulin-Different-Phenotype (%) [3]: 29% and 15%
Total Cell Count [3]: 179 and 248
Population Apoptotic (%) [4]: 45% and 65%
Population Fragmented Nuclei (%) [4]: 27% and 23%
Population Healthy Nuclei (%) [4]: 34% and 36%
Population Hoechst High Intensity Objects (%) [4]: 7% and 4%
Population Membrane Permeable-Phenotype (%) [4]: 31% and 34%
Population Mitochondria Different-Phenotype (%) [4]: 5% and 4%
Population Mitotic Cells (%) [4]: 54% and 34%
Population Normal (%) [4]: 92% and 95%
Population Pyknosed Nuclei (%) [4]: 38% and 39%
Population Tubulin-Different-Phenotype (%) [4]: 37% and 59%
Total Cell Count [4]: 304 and 248
Population Apoptotic (%) [5]: 61% and 86%
Population Fragmented Nuclei (%) [5]: 22% and 24%
Population Healthy Nuclei (%) [5]: 64% and 66%
Population Hoechst High Intensity Objects (%) [5]: 0%
Population Membrane Permeable-Phenotype (%) [5]: 36% and 19%
Population Mitochondria Different-Phenotype (%) [5]: 0%
Population Mitotic Cells (%) [5]: 38% and 13%
Population Normal (%) [5]: 100%
Population Pyknosed Nuclei (%) [5]: 12% and 9%
Population Tubulin-Different-Phenotype (%) [5]: 39% and 19%
Total Cell Count [5]: 171 and 237
Population Apoptotic (%) [6]: 42% and 24%
Population Fragmented Nuclei (%) [6]: 19% and 28%
Population Healthy Nuclei (%) [6]: 57% and 51%
Population Hoechst High Intensity Objects (%) [6]: 9% and 11%
Population Membrane Permeable-Phenotype (%) [6]: 40% and 39%
Population Mitochondria Different-Phenotype (%) [6]: 2% and 1%
Population Mitotic Cells (%) [6]: 57% and 75%
Population Normal (%) [6]: 90% and 88%
Population Pyknosed Nuclei (%) [6]: 23% and 20%
Population Tubulin-Different-Phenotype (%) [6]: 33% and 29%
Total Cell Count [6]: 268 and 338
